Here are results for four compounds from PMC9891257 (RNA, 2023).

Values joined by “and” are separate entries in the source; they are usually repeats but may differ in a detail not shown here. Identical values can stand only once.

For one assay, the target named is murine eIF4E (Mus musculus, UniProt P63073). The assay is described as follows: Thermal stability of eIF4E by DSF in the presence of cap analogs. It is filed as binding. The conditions noted are these: for Tm (at 100 μM of ligand): murine eIF4E, 100 μM ligand, apo form 38.42; for ΔTm (at 100 μM of ligand): in relation to eIF4E in apo form. In a few lines: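 Murine eIF4E (aa 28–217), 4 μM final, with 5× SYPRO Orange in HEPES/KOH pH 7.2, 100 mM KCl, 0.5 mM EDTA, 1 mM DTT. Test compound at 100 μM final (single point) or 1–100 μM series. Heated 22–95°C at 0.5°C/30 sec, fluorescence read each step. Normalized signal fitted to a two-state denaturation model for Tm. ΔTm is relative to apo eIF4E. Apparent Kd is from ΔTm change with rising ligand concentration.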
(In general: DSF heats the sample and reads unfolding from a dye or from intrinsic fluorescence.)

Assay [1] has as its system Rabbit reticulocyte lysate. The assay is described as follows: Translation of luciferase mRNA capped with cap analogs in RRL system. It is filed as biochemical. The settings on record: for Relative cap-dependent translation efficiency / Relative translation efficiency: Rabbit reticulocyte lysate; for Relative cap-dependent translation efficiency: relative to m^7GpppG; for Relative translation efficiency: relative to m^7GpppG-capped transcript. The gist of the method: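 Firefly luciferase mRNA made by SP6 transcription of PCR template, 1 h at 37°C, with 0.5 mM ATP/CTP/UTP, 0.1 mM GTP, 0.5 mM cap analog (cap:GTP 5:1). Then DNase I treatment. Translated in 40% Flexi rabbit reticulocyte lysate with 0.01 mM amino acids, 0.9 mM Mg acetate, 190 mM K acetate. Lysate preincubated 60 min at 30°C, then 60 min with mRNA. Luciferase luminescence expressed relative to m7GpppG-capped mRNA.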

The next assay addresses T1, SP6 RNA polymerase (Enterobacteria phage SP6, UniProt P06221).
T1 sequence (P06221 1-874): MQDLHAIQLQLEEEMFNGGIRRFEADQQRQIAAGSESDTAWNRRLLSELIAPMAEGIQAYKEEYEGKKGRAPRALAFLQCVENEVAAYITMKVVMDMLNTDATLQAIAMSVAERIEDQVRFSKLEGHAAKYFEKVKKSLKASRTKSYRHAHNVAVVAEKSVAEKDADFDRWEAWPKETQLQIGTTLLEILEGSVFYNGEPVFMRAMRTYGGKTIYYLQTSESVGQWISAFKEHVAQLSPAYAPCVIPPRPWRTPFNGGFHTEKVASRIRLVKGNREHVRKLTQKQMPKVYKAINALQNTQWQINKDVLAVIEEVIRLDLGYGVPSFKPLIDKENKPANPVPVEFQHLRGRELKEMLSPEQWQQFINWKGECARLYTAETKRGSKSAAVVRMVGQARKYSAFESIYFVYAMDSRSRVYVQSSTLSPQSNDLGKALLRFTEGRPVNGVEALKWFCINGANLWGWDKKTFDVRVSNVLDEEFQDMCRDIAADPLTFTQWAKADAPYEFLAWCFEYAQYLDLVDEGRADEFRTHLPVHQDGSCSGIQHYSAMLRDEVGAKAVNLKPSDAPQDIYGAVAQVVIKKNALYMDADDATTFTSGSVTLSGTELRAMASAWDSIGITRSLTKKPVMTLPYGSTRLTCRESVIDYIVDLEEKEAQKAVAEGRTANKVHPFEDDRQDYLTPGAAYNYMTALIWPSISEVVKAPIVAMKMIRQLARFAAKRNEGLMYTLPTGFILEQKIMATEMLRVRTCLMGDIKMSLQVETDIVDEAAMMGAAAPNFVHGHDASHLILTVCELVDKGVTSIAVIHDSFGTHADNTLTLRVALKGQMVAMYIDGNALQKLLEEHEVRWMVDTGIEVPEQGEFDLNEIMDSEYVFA
Description: Efficiency of cap analog incorporation into short RNA25 in IVT. The class given is biochemical. The conditions noted are these: RNA25nt, densitometry. In a few lines: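 DNase I digestion. 3′ ends trimmed with DNAzyme (30 pmol per 400 ng RNA, 50 mM Tris pH 7.4, 50 mM MgCl2, 1 h, 37°C), giving 25-nt RNA. Capped versus uncapped pppRNA bands quantified densitometrically.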

Another assay concerns the target hNudt16 (Homo sapiens, UniProt Q96DE0). Description: 5′ cap hydrolysis of analog-capped RNA25 with hNudt16. The class given is biochemical. The conditions noted are these: 30 min reaction with hNudt16; for % of hydrolysis SP6 product: RNA made with SP6 polymerase; for % of hydrolysis T7 product: RNA made with T7 polymerase. In a few lines:
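Substrate: 50 ng 25-nt cap-analog RNA with trimmed 3′ ends. Digested with 2.5 µM hNudt16 in 40 mM Tris pH 7.9, 100 mM NaCl, 6 mM MgCl2, 2 mM DTT for 30 min at 37°C. Stopped with formamide loading dye, 5 min at 75°C. Run on 15% polyacrylamide/7 M urea, SYBR Gold stain. Hydrolysis = densitometric % loss of capped band; mean ± SD, three experiments. Orientation inferred from hydrolysis pattern.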

Assay [2] concerns the target cap-dependent translation in RRL system. The class given is biochemical, rabbit. The conditions noted are these: inhibition of ARCA-mRNA luciferase translation in RRL system; mean ± SD. The gist of the method:
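Flexi rabbit reticulocyte lysate preincubated 60 min at 30°C under cap-dependent conditions. Then m2^7,3′O GpppG-capped firefly luciferase mRNA was added together with increasing concentrations of cap analog, and incubated a further 60 min at 30°C. Luminescence read immediately. IC50 by nonlinear regression; mean ± SD of ≥3 independent replicates. Ratio expresses IC50 relative to m7GpppG control.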

The test system of assay [3] is cap-dependent translation. The settings on record: translation inhibition; ref Wojcik et al. 2021; cited from earlier work.

Chain of hNudt16 (Q96DE0 whole entry): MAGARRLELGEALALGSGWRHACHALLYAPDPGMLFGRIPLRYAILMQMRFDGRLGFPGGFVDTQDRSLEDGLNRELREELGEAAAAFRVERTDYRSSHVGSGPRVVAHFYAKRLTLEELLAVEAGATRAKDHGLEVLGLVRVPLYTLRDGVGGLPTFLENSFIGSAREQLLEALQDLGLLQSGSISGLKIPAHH
Chain of murine eIF4E (P63073 28-217): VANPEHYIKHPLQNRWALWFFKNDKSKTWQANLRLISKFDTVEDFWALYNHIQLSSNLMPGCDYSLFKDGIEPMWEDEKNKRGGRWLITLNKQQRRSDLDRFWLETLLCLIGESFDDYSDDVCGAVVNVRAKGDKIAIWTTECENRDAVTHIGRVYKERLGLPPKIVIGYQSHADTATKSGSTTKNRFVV

Turning to `Nc1nc2c(ncn2[C@@H]2O[C@H](COP(=O)(O)OP(=O)(O)OP(=O)(O)OC[C@H]3O[C@@H](n4cnc5c(N)ncnc54)[C@H](O)[C@@H]3O)[C@@H](O)[C@H]2O)c(=O)[nH]1` [ApppG], on murine eIF4E, the “Tm (at 100 μM of ligand)” value is 38.62 °C. In addition, the “translation level in comparison to m^7GpppG-capped transcript” value in assay [1] (RRL) is on record as approximately 10%. Besides, in assay [1], the “Relative cap-dependent translation efficiency” value is 0 and the Relative translation efficiency is given as 0.09 ± 0.06.
Turning to `Nc1nc2c(ncn2[C@@H]2O[C@H](COP(=O)(O)OP(=O)(O)OP(=O)(O)OC[C@H]3O[C@@H](n4cnc5c(=O)[nH]c(N)nc54)[C@H](O)[C@@H]3O)[C@@H](O)[C@H]2O)c(=O)[nH]1` [GpppG], the “capped fraction (capping efficiency)” value on SP6 RNA polymerase is recorded as 85.3 ± 0.8%. In addition, at hNudt16, the “% of hydrolysis SP6 product” value was 86.2 ± 3.9% and 86.18%; the “% of hydrolysis T7 product” value worked out at 82.06%.
For `CO[C@H]1[C@@H](O)[C@H]([n+]2cn(C)c3c(=O)[nH]c(N)nc32)O[C@@H]1COP(=O)([O-])OP(=O)(O)OP(=O)(O)OC[C@H]1O[C@@H](n2cnc3c(=O)[nH]c(N)nc32)[C@H](O)[C@@H]1O` [m2^7,3′OGpppG], the “capped fraction (capping efficiency)” value on SP6 RNA polymerase is 65.8 ± 2.4%. On hNudt16, the “% of hydrolysis SP6 product” value is on record as 8.7 ± 2.0% and the “% of hydrolysis T7 product” value turned out to be 4.81%. Moreover, at murine eIF4E, the “ΔTm (at 100 μM of ligand)” value was “around 10 °C” and the “Tm (at 100 μM of ligand)” value is 47.53 °C. For the same compound, the “ΔTm (at 100 μM of ligand)” value at murine eIF4E (listed as m2^7,3'OGpppG) was 9.11 °C. Besides, in assay [1], the “Relative cap-dependent translation efficiency” value is given as 1.53 ± 0.20 and the Relative translation efficiency is recorded as 1.47. This compound came in with a Relative translation efficiency in assay [1] (listed as m2^7,3'-OGpppG) of 1.47 ± 0.17.
In assay [2], `Cn1c[n+]([C@@H]2O[C@H](COP(=O)(O)OP(=O)([O-])OP(=O)(O)OC[C@H]3O[C@@H](n4cnc5c(=O)[nH]c(N)nc54)[C@H](O)[C@@H]3O)[C@@H](O)[C@H]2O)c2nc(N)[nH]c(=O)c21` [m^7GpppG] registered an IC50 of 8.94 ± 0.86 µM. Further, at SP6 RNA polymerase, the “capped fraction (capping efficiency)” value was 74.3 ± 3.5%. Moreover, on hNudt16, the “% of hydrolysis SP6 product” value turned out to be 45.74% and the “% of hydrolysis T7 product” value is 32.24%. For the same compound, the “Tm (at 100 μM of ligand)” value on murine eIF4E was 48.10 °C. Also, in assay [1], the “Relative cap-dependent translation efficiency” value came to 1 and the Relative translation efficiency is given as 1. In addition, in assay [3], the half-inhibitory concentration (IC50) was 11.4 ± 2.4 µM.

As usually defined, the IC50 is the concentration that inhibits the measured activity by half.
